Laboratory results reported in PMC5931369 (Nature chemical biology, 2018).
Several values for one entry are separate records, joined by “and”; a condition that tells them apart may be missing. Equal entries are not always repeated. Entries after “also recorded” stand apart in the source; their conditions may differ.

Tests used:
[1] = tested on: ptc>dRet^M955T flies; assay: rescue-from-lethality assay in ptc>dRet^M955T flies; format: in vivo, Drosophila; conditions: drug food, 25°C; for rescue of ptc>dRet^M955T flies to adulthood (% viability): optimal dose
Procedure, shortened: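 ptc-gal4,UAS-GFP;UAS-dRetM955T/SM5tub-gal80-TM6B flies were crossed with w−. Embryos were raised for 13 days at 25°C on semi-defined medium carrying compound added from DMSO, 0.1% final. Flies were randomised. % viability = empty pupal cases ÷ total pupal cases. The assay was repeated twice.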

[2] = tested on: dRet^M955T-expressing wing cells; assay: in vivo cell migration assay in developing wing discs; parameters: species or system Drosophila; conditions: for EMT and migration/invasion of dRet^M955T-expressing wing cells: ptc>dRet^M955T wing discs; for effect of reduced Lk6 on suppression of ptc>dRet^M955T cell migration: ptc>dRet^M955T,Lk6^−/+ wing discs, 1 400 µM, 4 200 µM, 9 100 µM, 10 100 µM
Procedure, shortened: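 Third-instar larvae were dissected to collect developing wing discs. Discs were fixed in 4% paraformaldehyde in PBS and whole-mounted. GFP-labelled dRetM955T-expressing cells were examined by confocal microscopy. Phospho-Src was immunostained with rabbit anti-Src(pY418).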

[3] = tested on: 765>dRet^M955T flies; assay: wing venation assay; format: in vivo, Drosophila
Procedure, shortened: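 UAS-dRetM955T;765-gal4/SM5tub-gal80-TM6B flies were crossed with w– or Lk6−/+ to give 765>dRetM955T or 765>dRetM955T,Lk6−/+ progeny. Progeny were reared for 13 days at 25°C on medium with or without compound (0.1% final DMSO). Adult wings were scored blind for abnormal venation. The assay was repeated twice.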

[4] = tested on: ptc>dRet^M955T flies with or without kinase heterozygous mutations; format: in vivo, Drosophila; conditions: 23°C
[5] = tested on: non-oncogenic w^− flies; assay: whole body toxicity in control, non-transformed flies; format: in vivo, Drosophila; conditions: fed to control
[6] = target: BRAF (Homo sapiens, UniProt P15056); assay: Kd measurement; format: binding; conditions: cell-free in vitro
Procedure, shortened: (§1)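 Competition binding assay: kinases expressed on phage and captured on beads through immobilised active-site-directed ligands. Test compound is premixed with kinase and scored for its ability to compete for the immobilised ligand. An 11-point series, 30,000 to 0.5 nM in 3-fold dilutions, is used for each compound–kinase pair. Kd is fitted by the Hill equation with slope fixed at -1 and averaged over two replicates.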

[7] = target: MKNK1 (Homo sapiens, UniProt Q9BUB5); assay: Kd measurement; format: binding
Procedure, shortened: as §1

[8] = tested on: TT human MTC cells; assay: soft agar colony formation assay; format: cell-based; conditions: three weeks, compared with sorafenib and 4
Procedure, shortened: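 TT cells were cultured in 0.3% agar with or without test compound for three weeks. Colony formation efficiency = number of growing colonies ÷ cells seeded. The assay was repeated twice.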

[9] = tested on: TT cells; assay: TT cell xenograft assay in nude mice; format: in vivo, mouse
Procedure, shortened: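 Forty female nude mice (6 weeks) received subcutaneous TT cells. At ~120 mm3 tumour volume they were randomised into four arms. Each arm was dosed orally five days per week with vehicle or 10 mg/kg/day compound. Vehicle: Cremophor EL/ethanol (1:1) diluted 4-fold with water.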

[10] = toleration assay; format: in vivo, mouse
Procedure, shortened: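 Five female athymic nude mice (6 weeks) received escalating oral doses from 0.1 mg/kg/day up to 160 mg/kg/day.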

[11] = target: RET (Homo sapiens, UniProt P07949); assay: Kd measurement; format: binding
Procedure, shortened: as §1

[12] = pharmacokinetics assay in mice; format: in vivo, mouse
Procedure, shortened: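 Male ICR mice (6 weeks) received a single oral dose of 20 mg/kg. Plasma drug concentrations were measured at 0.25, 0.5, 1, 2, 4, 8, 10 and 24 h after dosing.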

[13] = tested on: BRAF in HCT-116 and LOVO cells; assay: RAF transactivation assay in human cancer cell lines; format: cell-based; conditions: two cancer cell lines (HCT-116, LOVO), 1 hour
Procedure, shortened: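 HCT-116 cells are kept in DMEM and LOVO cells in DMEM/F12, each with 10% FBS, 2 mM glutamine and antibiotics. Cells are seeded, then treated with test compound for 1 hour after 24 hours. Lysates are BCA-normalised, run on 4–15% gradient SDS-PAGE and immunoblotted for pMEK, pERK1/2 and total MEK.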

[14] = tested on: MZ-CRC-1 human MTC cells; assay: signaling pathway activity analysis; format: cell-based; conditions: MZ-CRC-1 cells, 1 µM, 1 hour
Procedure, shortened: (§2)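 MZ-CRC-1 or TT medullary thyroid carcinoma cells were exposed for 1 hour to vehicle (0.1% DMSO) or 1 µM test compound. Cells were harvested and immunoblotted for pMEK, total MEK, pERK1/2, total ERK1/2 and pS6.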

[15] = tested on: TT human MTC cells; assay: signaling pathway activity analysis; format: cell-based; conditions: 1 µM, 1 hour
Procedure, shortened: as §2

[16] = higher doses that rescued ptc>dRet^M955T viability
[17] = low dose, 10 µM final food concentration, 765>dRet^M955T larvae

BRAF, sequence (P15056 whole entry): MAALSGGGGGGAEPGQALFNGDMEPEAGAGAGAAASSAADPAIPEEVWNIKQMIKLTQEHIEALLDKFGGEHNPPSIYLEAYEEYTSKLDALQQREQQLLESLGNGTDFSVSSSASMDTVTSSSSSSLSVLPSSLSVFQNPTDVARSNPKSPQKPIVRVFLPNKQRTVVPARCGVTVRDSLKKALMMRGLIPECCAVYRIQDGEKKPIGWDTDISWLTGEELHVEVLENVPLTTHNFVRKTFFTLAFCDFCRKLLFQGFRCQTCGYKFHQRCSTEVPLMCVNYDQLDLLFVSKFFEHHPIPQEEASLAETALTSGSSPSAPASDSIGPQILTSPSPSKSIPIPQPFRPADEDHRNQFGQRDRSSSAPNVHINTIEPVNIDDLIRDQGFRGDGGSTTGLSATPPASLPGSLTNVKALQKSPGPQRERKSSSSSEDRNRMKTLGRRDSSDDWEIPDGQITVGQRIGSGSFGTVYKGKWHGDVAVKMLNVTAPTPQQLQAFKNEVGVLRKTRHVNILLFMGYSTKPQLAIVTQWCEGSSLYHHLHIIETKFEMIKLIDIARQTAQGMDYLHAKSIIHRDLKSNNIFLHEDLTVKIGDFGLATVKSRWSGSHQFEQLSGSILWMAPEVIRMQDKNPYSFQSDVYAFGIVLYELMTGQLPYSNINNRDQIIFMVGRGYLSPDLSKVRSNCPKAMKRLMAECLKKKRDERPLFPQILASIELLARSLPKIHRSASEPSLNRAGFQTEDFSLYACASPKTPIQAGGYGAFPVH
MKNK1, sequence (Q9BUB5 whole entry): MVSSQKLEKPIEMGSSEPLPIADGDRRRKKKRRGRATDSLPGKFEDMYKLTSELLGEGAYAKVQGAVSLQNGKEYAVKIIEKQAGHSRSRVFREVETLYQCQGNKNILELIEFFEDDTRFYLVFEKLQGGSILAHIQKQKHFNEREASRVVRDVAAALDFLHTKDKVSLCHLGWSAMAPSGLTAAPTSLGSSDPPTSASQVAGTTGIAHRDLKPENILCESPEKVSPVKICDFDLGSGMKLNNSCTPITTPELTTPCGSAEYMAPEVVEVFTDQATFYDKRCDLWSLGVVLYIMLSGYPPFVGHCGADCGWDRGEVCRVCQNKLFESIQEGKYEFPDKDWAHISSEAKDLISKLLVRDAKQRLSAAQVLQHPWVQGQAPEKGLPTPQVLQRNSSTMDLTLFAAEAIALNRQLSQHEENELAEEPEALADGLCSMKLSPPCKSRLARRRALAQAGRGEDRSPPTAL
RET, sequence (P07949 29-1114): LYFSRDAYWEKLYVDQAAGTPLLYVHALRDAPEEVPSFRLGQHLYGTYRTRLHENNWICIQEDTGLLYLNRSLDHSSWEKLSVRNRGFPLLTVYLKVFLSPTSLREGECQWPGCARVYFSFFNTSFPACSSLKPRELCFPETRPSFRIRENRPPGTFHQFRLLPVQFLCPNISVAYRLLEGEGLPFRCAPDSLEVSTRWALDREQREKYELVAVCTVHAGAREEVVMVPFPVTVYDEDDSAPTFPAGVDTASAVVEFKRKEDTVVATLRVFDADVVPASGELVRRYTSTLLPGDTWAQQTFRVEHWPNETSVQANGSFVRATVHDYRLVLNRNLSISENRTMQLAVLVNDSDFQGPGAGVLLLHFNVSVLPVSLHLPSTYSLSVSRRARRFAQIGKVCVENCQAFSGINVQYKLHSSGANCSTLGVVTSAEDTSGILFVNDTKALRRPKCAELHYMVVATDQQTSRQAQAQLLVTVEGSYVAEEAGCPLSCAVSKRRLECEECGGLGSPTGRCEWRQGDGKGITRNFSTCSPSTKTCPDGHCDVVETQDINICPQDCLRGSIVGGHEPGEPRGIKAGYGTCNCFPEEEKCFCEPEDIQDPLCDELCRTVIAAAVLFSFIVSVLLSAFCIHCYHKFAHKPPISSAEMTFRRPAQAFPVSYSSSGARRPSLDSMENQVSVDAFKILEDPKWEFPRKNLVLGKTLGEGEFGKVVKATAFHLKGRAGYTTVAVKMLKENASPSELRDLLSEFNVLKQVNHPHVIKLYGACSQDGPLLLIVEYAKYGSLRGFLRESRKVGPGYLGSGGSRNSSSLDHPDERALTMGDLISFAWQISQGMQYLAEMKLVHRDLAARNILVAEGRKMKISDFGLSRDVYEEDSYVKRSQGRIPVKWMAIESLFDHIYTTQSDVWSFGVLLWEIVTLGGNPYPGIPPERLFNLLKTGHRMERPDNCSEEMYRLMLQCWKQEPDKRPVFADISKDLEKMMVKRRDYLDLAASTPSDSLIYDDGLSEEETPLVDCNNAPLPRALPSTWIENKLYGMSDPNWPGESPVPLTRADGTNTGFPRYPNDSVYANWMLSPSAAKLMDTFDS

CNC(=O)c1cc(Oc2ccc(NC(=O)Nc3cccc(C(F)(F)F)c3)cc2)ccn1 [LS1-11-2, N-methyl-4-(4-(3-(3-(trifluoromethyl)phenyl)ureido)phenoxy)picolinamide]
rescue of ptc>dRet^M955T viability, in words [1]: reduced survival

CNC(=O)c1cc(Oc2ccc(NC(=O)Nc3cc(C(F)(F)F)ccc3F)cc2)ccn1 [compound 4, 4-(4-(3-(2-fluoro-5-(trifluoromethyl)phenyl)ureido)phenoxy)-N-methylpicolinamide]
EMT and migration/invasion of dRet^M955T-expressing wing cells [2]: as effective as sorafenib in suppressing EMT and invasion | effect of reduced Lk6 on suppression of ptc>dRet^M955T cell migration [2]: reversed suppression | ectopic wing venation [3, 16]: did not promote ectopic wing venation | ectopic wing venation [3, 17]: stimulated significant excess wing vein material | rescue of ptc>dRet^M955T viability, in words ([1]; listed as LS1-15): more effective than sorafenib | viability of ptc>dRet^M955T flies ([4]; kinase-proficient control flies): ~ 50% and 50% | survival to adulthood of ptc>dRet^M955T,Lk6^−/+ flies ([4]; one functional allele of Lk6 removed): 0% | viability of ptc>dRet^M955T,phl^−/+ flies ([4]; phl (RAF ortholog) heterozygous): 96%

CNC(=O)c1cc(Oc2ccc(NC(=O)Nc3cc(C(F)(F)F)ccc3F)c(F)c2)ccn1 [compound 5, 4-(3-fluoro-4-(3-(2-fluoro-5-(trifluoromethyl)phenyl)ureido)phenoxy)-N-methylpicolinamide]
EMT and migration/invasion of dRet^M955T-expressing wing cells [2]: as effective as sorafenib in suppressing EMT and invasion | rescue of ptc>dRet^M955T viability, in words [1]: more effective than sorafenib

CNC(=O)c1cc(Oc2ccc(NC(=O)c3ccc(Cl)c(C(F)(F)F)c3)cc2)ccn1 [compound 6, 4-(4-(4-chloro-3-(trifluoromethyl)benzamido)phenoxy)-N-methylpicolinamide]
EMT and migration/invasion of dRet^M955T-expressing wing cells [2]: enhanced cell migration | whole body toxicity [5]: toxic

CNC(=O)c1cc(Oc2ccc(NC(=O)Nc3cc(C(F)F)ccc3F)cc2)ccn1 [compound 7, 4-(4-(3-(5-(difluoromethyl)-2-fluorophenyl)ureido)phenoxy)-N-methylpicolinamide]
rescue of ptc>dRet^M955T viability, in words [1]: reduced rescue | rescue of ptc>dRet^M955T viability, in words ([1]; listed as APS4-54): poor whole animal activity

CNC(=O)c1cc(Oc2ccc(NC(=O)Nc3cc(C)ccc3F)cc2)ccn1 [compound 8, 4-(4-(3-(2-fluoro-5-methylphenyl)ureido)phenoxy)-N-methylpicolinamide]
rescue of ptc>dRet^M955T viability, in words [1]: reduced rescue | rescue of ptc>dRet^M955T viability, in words ([1]; listed as APS4-35-1): poor whole animal activity

CNC(=O)c1cc(Oc2ccc(NC(=O)Nc3cc(C(F)(F)C(F)(F)F)ccc3F)cc2)ccn1 [compound 9, 4-(4-(3-(2-fluoro-5-(perfluoroethyl)phenyl)ureido)phenoxy)-N-methylpicolinamide]
effect of reduced Lk6 on suppression of ptc>dRet^M955T cell migration [2]: not affected | ectopic wing venation ([3]; at any dose): failed to promote ectopic wing venation | BRAF binding compared to sorafenib and 4 [6]: reduced BRAF binding | rescue of ptc>dRet^M955T viability, in words [1]: strongly improved | in vitro MKNK1 binding relative to sorafenib [7]: significantly reduced | colony formation of TT cells in soft agar [8]: strongly suppressed

CNC(=O)c1cc(Oc2ccc(NC(=O)Nc3cc(C(F)(C(F)(F)F)C(F)(F)F)ccc3F)cc2)ccn1 [compound 10, 4-(4-(3-(2-fluoro-5-(perfluoropropan-2-yl)phenyl)ureido)phenoxy)-N-methylpicolinamide]
effect of reduced Lk6 on suppression of ptc>dRet^M955T cell migration [2]: not affected | partial or complete responses, share of dosed mice ([9]; 10 mg/kg/day p.o. five days per week, day 30, female nude mice): 75% | growth of established TT tumors ([9]; 10 mg/kg/day p.o. five days per week, subcutaneous xenograft, nude mice): far more potently than sorafenib or cabozantinib | body weight of dosed mice ([9]; 10 mg/kg/day p.o., after 30 days): no effect; also recorded: did not affect body weight | ectopic wing venation ([3]; at any dose): failed to promote ectopic wing venation | signs of clinical distress (weight loss, discharges, morbidity) ([10]; female athymic nude mice, oral dose escalated from 0.1 up to 160 mg/kg/day): no such signs were observed | toxic effects after oral dosing ([10]; single oral dose of 160 mg/kg): did not cause detectable toxic effects | RET binding relative to sorafenib [11]: weaker RET binding | BRAF binding compared to sorafenib and 4 [6]: reduced BRAF binding | rescue of ptc>dRet^M955T viability, in words [1]: strongly improved | rescue of ptc>dRet^M955T flies to adulthood (% viability) [1]: 84% | in vitro MKNK1 binding relative to sorafenib [7]: only a small decrease | treatment-related clinical signs following dosing ([12]; 20 mg/kg orally, male ICR mice): No treatment-related clinical signs were observed | concentration in blood plasma ([12]; 20 mg/kg p.o., male ICR mice): approximately 10 µM | half-life ([12]; male, ICR, mouse, plasma, po, 20 mg/kg): 5.6 h | drug concentration required to transactivate BRAF relative to sorafenib [13]: ~ 30 fold | RAS pathway signaling [14]: strongly inhibited | RAS pathway signaling [15]: strongly inhibited | colony formation of TT cells in soft agar [8]: strongly suppressed

CNC(=O)c1cc(Oc2ccc(NC(=O)Nc3ccc(Cl)c(C(F)(F)F)c3)c(F)c2)ccn1 [regorafenib, 4-(4-(3-(4-chloro-3-(trifluoromethyl)phenyl)ureido)-3-fluorophenoxy)-N-methylpicolinamide, reference compound]
rescue of ptc>dRet^M955T viability, in words [1]: only moderate

CC(=O)Nc1cccc(-n2c(=O)n(C3CC3)c(=O)c3c(Nc4ccc(I)cc4F)n(C)c(=O)c(C)c32)c1 [trametinib, reference compound]
ectopic wing venation ([3]; 1 µM, 765>dRet^M955T adults): strongly suppressed ectopic venation | wing defects (enhanced wing venation, poor wing structure) ([3]; 765>dRet^M955T,Lk6^−/+ flies): suppressed | rescue of ptc>dRet^M955T viability, in words [1]: only moderate

N-methyl-4-(4-(3-(3-(trifluoromethyl)phenyl)ureido)phenoxy)picolinamide [sorafenib, reference compound]
EMT and migration/invasion of dRet^M955T-expressing wing cells [2]: suppressed both EMT and migration | effect of reduced Lk6 on suppression of ptc>dRet^M955T cell migration [2]: reversed suppression | ectopic wing venation [3, 16]: did not promote ectopic wing venation | ectopic wing venation [3, 17]: stimulated significant excess wing vein material | rescue of ptc>dRet^M955T viability, in words [1]: only moderate | rescue of ptc>dRet^M955T flies to adulthood (% viability) [1]: ~ 5% and 5%
